From article PMC8486320 (Journal of medicinal chemistry, 2021)
Each block holds one compound with its values, some of them ahead of it. Where no end group is shown, it is not given here. The star is where a group is joined. Crotonyl(E) = C/C=C/C(=O)*

How the values were obtained:
AF9 proteins = molecular target: T1, AF9 proteins (Homo sapiens, UniProt P42568); experiment: Cellular thermal shift assay; format: cell-based; details: HeLa cells, 20 μM, 5 h
T1 sequence (P42568 1-568): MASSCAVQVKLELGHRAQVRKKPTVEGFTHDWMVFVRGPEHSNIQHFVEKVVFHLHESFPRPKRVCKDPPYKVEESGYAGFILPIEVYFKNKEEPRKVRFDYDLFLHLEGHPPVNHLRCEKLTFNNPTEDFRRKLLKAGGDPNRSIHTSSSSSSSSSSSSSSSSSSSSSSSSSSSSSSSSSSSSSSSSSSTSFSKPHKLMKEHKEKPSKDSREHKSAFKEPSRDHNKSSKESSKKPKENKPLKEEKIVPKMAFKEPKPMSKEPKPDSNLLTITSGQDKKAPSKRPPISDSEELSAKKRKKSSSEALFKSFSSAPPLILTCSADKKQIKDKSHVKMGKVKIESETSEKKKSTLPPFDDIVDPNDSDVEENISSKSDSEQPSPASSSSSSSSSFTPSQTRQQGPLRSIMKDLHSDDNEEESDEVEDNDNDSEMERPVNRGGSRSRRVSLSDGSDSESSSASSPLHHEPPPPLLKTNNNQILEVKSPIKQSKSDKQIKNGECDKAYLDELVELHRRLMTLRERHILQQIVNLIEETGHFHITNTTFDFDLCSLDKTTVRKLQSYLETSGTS
Outline: (§1)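 Cells were incubated with 20 µM test compound for 5 h, washed three times in PBS and resuspended in PBS with protease inhibitors (about 3 million cells per aliquot). Aliquots were heated 3 min at the indicated temperatures, then held 2 min at room temperature. Cells were lysed with NP40/glycerol/DTT buffer plus three liquid-nitrogen/37 °C freeze-thaw cycles, and cleared at 13,000 rpm, 4 °C, 10 min. Soluble protein was read by western blot.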

AF9 = molecular target: T2, AF9 (Homo sapiens, UniProt P42568); experiment: Competitive peptide pulldown, AF9 with H3K9ac; format: binding; details: 20 μM compound
T2 sequence (P42568 1-145): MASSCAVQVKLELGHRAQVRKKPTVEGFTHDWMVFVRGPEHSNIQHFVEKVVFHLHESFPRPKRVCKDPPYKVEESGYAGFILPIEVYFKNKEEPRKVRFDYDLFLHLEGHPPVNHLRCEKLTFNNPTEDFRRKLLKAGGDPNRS

ENL protein = molecular target: T3, ENL protein (Homo sapiens, UniProt Q03111); experiment: Cellular thermal shift assay; format: cell-based; details: 20 μM, 5 h
T3 sequence (Q03111 1-559): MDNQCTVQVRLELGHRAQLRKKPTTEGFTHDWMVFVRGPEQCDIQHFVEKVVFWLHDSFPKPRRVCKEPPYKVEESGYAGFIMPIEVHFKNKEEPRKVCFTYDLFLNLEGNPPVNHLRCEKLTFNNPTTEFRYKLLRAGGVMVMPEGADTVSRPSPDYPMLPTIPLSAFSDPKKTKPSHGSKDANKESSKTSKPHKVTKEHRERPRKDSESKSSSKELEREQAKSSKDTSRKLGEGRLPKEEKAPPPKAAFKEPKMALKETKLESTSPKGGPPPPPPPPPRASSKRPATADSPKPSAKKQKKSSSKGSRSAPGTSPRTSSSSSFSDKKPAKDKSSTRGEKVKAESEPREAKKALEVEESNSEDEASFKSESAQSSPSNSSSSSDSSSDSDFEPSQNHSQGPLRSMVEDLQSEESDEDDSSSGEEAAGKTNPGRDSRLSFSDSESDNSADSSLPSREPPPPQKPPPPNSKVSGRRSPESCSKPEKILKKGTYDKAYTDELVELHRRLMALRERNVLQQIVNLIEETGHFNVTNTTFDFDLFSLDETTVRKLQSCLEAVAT
Outline: as §1

Caco-2 cell monolayers = experiment: Caco-2 cell permeability assay; format: in vitro ADME; details: 10 μM, 2 hours, A-B direction
Outline: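 Flux was measured across polarised Caco-2 monolayers in triplicate, with ranitidine, talinolol and warfarin as controls. Apparent permeability (Papp) was calculated for the apical-to-basolateral direction.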

MOLM13 cells = experiment: Combinatorial treatment of compound 7 and JQ1, MOLM13; format: cell-based, human; details: 7 0 to 20 μM, JQ1 0–200 nM, Combenefit
Outline: (§2)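 Leukaemia cells kept in RPMI-1640 with 10% FBS were given DMSO, test compound, JQ1, or the two combined at a concentration matrix for 6 days. Viability was read by CellTiter-Glo luminescence as % surviving relative to DMSO. Drug interaction was scored as synergy using Combenefit.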

MV4;11 cells [1] = experiment: Combinatorial treatment of compound 7 and JQ1, MV4; format: cell-based, human; details: 7 0 to 20 μM, JQ1 0–200 nM, Combenefit
Outline: as §2

HOXA9 gene expression = experiment: qRT-PCR of HOXA9 gene expression in MOLM13 cells; format: cell-based, human
Outline: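 MOLM13 cells were treated with test compound or DMSO. Total RNA was extracted and reverse-transcribed, and HOXA9 was quantified by SYBR Green real-time PCR. Expression was normalised to GAPDH by the comparative Ct method; mean ± SEM, n = 3, two-tailed Student's t test.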

GAS41 [2] = molecular target: T4, GAS41 (Homo sapiens, UniProt O95619); experiment: Competitive peptide pulldown, GAS41 with H3K27ac; format: binding; details: 20 μM compound
GAS41 [3] = molecular target: T4, GAS41; experiment: Cellular thermal shift assay; format: cell-based; details: MV4;11 and MOLM13 cells, 20 μM, 5 h, vs DMSO
Outline: as §1

ENL YEATS domain [4] = molecular target: T5, ENL YEATS domain (Homo sapiens, UniProt Q03111); experiment: 1H,15N HSQC NMR titration of ENL YEATS domain; format: binding; details: 15N-labelled His-ENL, ligand titrated
T5 sequence (Q03111 1-148): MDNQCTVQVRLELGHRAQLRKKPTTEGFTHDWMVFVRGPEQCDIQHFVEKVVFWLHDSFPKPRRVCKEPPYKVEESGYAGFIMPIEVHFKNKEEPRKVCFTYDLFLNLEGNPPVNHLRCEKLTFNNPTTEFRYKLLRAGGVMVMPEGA
Outline: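 15N-labelled YEATS domain was expressed in E. coli Rosetta-2 (DE3) pLysS in NH4Cl minimal medium (0.5 mM IPTG, 18 h, 16 °C) and purified by Ni-NTA then size exclusion. 1H,15N HSQC spectra were recorded at 298 K, 600 MHz, on 0.2 mM protein in 25–50 mM Tris-HCl pH 7.5, 150 mM NaCl, 0.2 mM TCEP, 10% D2O. Test compound or H3K27cr peptide (aa 22–31) was added stepwise at set protein:ligand molar ratios.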

YEATS2 = molecular target: T6, YEATS2 (Homo sapiens, UniProt Q9ULM3); experiment: Competitive peptide pulldown, YEATS2 with H3K27cr; format: binding; details: 20 μM compound
T6 sequence (Q9ULM3 201-332): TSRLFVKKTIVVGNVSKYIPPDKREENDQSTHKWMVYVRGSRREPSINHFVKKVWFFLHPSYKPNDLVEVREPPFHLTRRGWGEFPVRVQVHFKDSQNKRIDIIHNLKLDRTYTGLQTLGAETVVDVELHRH

U2OS cells = experiment: Cell growth inhibition assay; format: cell-based, human; details: even at 50 μM, ENL-independent cell line
MV4;11 cells [5] = experiment: Cell growth inhibition assay; format: cell-based, human; details: compared with MOLM13 (5 and 10 μM), 3 days
ENL = molecular target: T7, ENL (Homo sapiens, UniProt Q03111); experiment: Competitive peptide pulldown, ENL with H3K9ac; format: binding
T7 sequence (Q03111 1-145): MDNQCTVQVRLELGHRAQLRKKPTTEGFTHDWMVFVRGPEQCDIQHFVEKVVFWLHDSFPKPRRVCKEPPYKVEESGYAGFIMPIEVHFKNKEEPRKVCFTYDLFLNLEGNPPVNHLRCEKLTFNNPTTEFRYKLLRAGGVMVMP

ENL YEATS domain [6] = molecular target: T8, ENL YEATS domain (Homo sapiens, UniProt Q03111); experiment: AlphaScreen assay, His-ENL YEATS / biotin-H3K9ac interaction; format: binding; details: SAR comparison with 11 or 6
T8 sequence (Q03111 1-145): T7 sequence (Q03111 1-145)

YEATS2 YEATS domain = molecular target: T9, YEATS2 YEATS domain (Homo sapiens, UniProt Q9ULM3); experiment: AlphaScreen assay, YEATS2 YEATS / H3K27cr peptide; format: binding
T9 sequence (Q9ULM3 201-332): T6 sequence (Q9ULM3 201-332)

GAS41 YEATS domain = GAS41 YEATS domain (Homo sapiens, UniProt O95619); experiment: AlphaScreen assay, GAS41 YEATS / H3K27ac peptide; format: binding
Chain of GAS41 YEATS domain (O95619 whole entry, the tested form may be a part): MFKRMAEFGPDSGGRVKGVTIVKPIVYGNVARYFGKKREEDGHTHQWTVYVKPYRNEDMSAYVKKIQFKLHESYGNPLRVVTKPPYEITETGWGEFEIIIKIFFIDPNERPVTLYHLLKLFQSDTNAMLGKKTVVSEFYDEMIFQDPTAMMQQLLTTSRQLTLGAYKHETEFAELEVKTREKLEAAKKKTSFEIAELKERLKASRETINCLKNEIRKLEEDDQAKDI

T4 sequence (O95619 whole entry): as the sequence (O95619 whole entry, the tested form may be a part) above

- thermal stability of AF9 protein (CETSA) (AF9 proteins): stabilized ENL but not AF9 proteins
- thermal stability of ENL protein (CETSA) (ENL protein; HeLa cells): stabilized ENL
- thermal stability of ENL protein (CETSA) (ENL protein; MV4;11 and MOLM13 cells, vs DMSO): bound and stabilized ENL proteins
- Caco-2 permeability (Caco-2 cell monolayers): comparable to 11
- thermal stability of GAS41 protein (CETSA) (GAS41 [3]): little or no difference
- chemical shift perturbations, exchange regime on the NMR timescale (ENL YEATS domain [4]): intermediate to slow exchange regime
- inhibition of ENL binding to H3K9ac (ENL; 5 μM compound): strongly inhibited
Compound: CN(C)Cc1ccc(CNC(=O)c2ccc3nncn3c2)cc1 [compound 7, N-(4-((dimethylamino)methyl)benzyl)-[1,2,4]triazolo[4,3-a]pyridine-6-carboxamide]
- inhibition of AF9 binding to acylated histone peptide (AF9): none of these compounds showed notable inhibition
- interaction with JQ1 in killing leukemia cells (MOLM13 cells): synergistic effect
- interaction with JQ1 in killing leukemia cells (MV4;11 cells [1]): synergistic effect
- lowest drug concentration effectively suppressing HOXA9 gene expression (HOXA9 gene expression): 2.5 µM
- inhibition of GAS41 binding to acylated histone peptide (GAS41 [2]): none of these compounds showed notable inhibition
- inhibition of YEATS2 binding to acylated histone peptide (YEATS2): none of these compounds showed notable inhibition
- response of U2OS cell growth to treatment (U2OS cells): little or no response
- inhibition of MV4;11 cell growth (MV4;11 cells [5]): about double amounts of the compound were needed to achieve similar levels of inhibition

- inhibition of ENL binding to H3K9ac (ENL; 1 μM compound): strongly inhibited
Compound: O=C(NCc1ccc(CNc2ncc(F)cn2)cc1)c1ccc2nncn2c1 [compound 24, N-(4-(((5-fluoropyrimidin-2-yl)amino)methyl)benzyl)-[1,2,4]triazolo[4,3-a]pyridine-6-carboxamide]
- inhibition of AF9 binding to acylated histone peptide (AF9): none of these compounds showed notable inhibition
- inhibition of GAS41 binding to acylated histone peptide (GAS41 [2]): none of these compounds showed notable inhibition
- inhibition of YEATS2 binding to acylated histone peptide (YEATS2): none of these compounds showed notable inhibition

- inhibition potency compared with parent compound (ENL YEATS domain [6]): greatly reduced the inhibition potency
Compound: CC(NC(=O)c1ccc2nncn2c1)c1ccc(CN2CCC2)cc1 (centres unmarked) [compound 16, N-(1-(4-(azetidin-1-ylmethyl)phenyl)ethyl)-[1,2,4]triazolo[4,3-a]pyridine-6-carboxamide]

- chemical shift perturbations, exchange regime on the NMR timescale (ENL YEATS domain [4]): intermediate to fast exchange regime
Compound: H3K27cr peptide: histone H3 residues 22–31 with a crotonylation at K27 (TKAARK(Crotonyl(E))SAPA; UniProt P68431 23-32, looked up, fragment) [reference compound]

Compound: O=C(NCc1ccc(CN2CCC2)cc1)c1ccc2nncn2c1 [compound 11, N-(4-(azetidin-1-ylmethyl)benzyl)-[1,2,4]triazolo[4,3-a]pyridine-6-carboxamide]
- inhibition of AF9 binding to acylated histone peptide (AF9): none of these compounds showed notable inhibition
- inhibition of GAS41 binding to acylated histone peptide (GAS41 [2]): none of these compounds showed notable inhibition
- inhibition of YEATS2 binding to acylated histone peptide (YEATS2): none of these compounds showed notable inhibition
- inhibition of ENL binding to H3K9ac (ENL; 1 μM compound): strongly inhibited

- inhibition of YEATS2 YEATS domain (IC50 measurement) (YEATS2 YEATS domain): no detectable inhibition
- inhibition of GAS41 YEATS domain (IC50 measurement) (GAS41 YEATS domain): no detectable inhibition
- inhibition of ENL binding to H3K9ac (ENL; 5 μM compound): strongly inhibited
Compound: CSc1ccc(CNC(=O)c2ccc3nncn3c2)cc1 [compound 1]
- inhibition of AF9 binding to acylated histone peptide (AF9): none of these compounds showed notable inhibition
- inhibition of GAS41 binding to acylated histone peptide (GAS41 [2]): none of these compounds showed notable inhibition
- inhibition of YEATS2 binding to acylated histone peptide (YEATS2): none of these compounds showed notable inhibition

Compound: O=C(NCc1cccc(CN2CCC2)c1)c1ccc2nncn2c1 [compound 15, N-(3-(azetidin-1-ylmethyl)benzyl)-[1,2,4]triazolo[4,3-a]pyridine-6-carboxamide]
- inhibition potency compared with parent compound (ENL YEATS domain [6]): did not result in any increase of potency
